Assay results taken from ChEMBL document CHEMBL3526125, “P-glycoprotein increases portal bioavailability of loperamide in mouse by reducing first-pass intestinal metabolism” (Drug Metab Dispos, 2013).

What was measured:
[1] = AUC (0 to 120 mins) in P-gp competent CF-1 mouse plasma at 0.4 mg/kg through oral gavage in presence of 1 mM ABT CYP3A inhibitor; type: ADME, organism-based; parameters: time < 2 hr, dose 0.4 mg/kg, route oral
[2] = AUC (0 to 120 mins) in P-gp competent CF-1 mouse plasma at 0.4 mg/kg through oral gavage; type: ADME, organism-based; parameters: time < 2 hr, dose 0.4 mg/kg, route oral
Procedure, shortened: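 Mice were anaesthetised with IP ketamine 140 mg/kg and xylazine 15 mg/kg, kept at 37°C, and portal vein-cannulated. Pretreatment was saline or oral ABT at 50 mg/kg. Portal-circulation AUC0–120 min was calculated.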

[3] = Drug metabolism in P-gp competent CF-1 mouse intestine assessed as CYP3A-mediated metabolite formation measured per cm'2 of tissue by LC-MS/MS analysis in presence of 100 uM Cyp3a oxidative metabolism inhibitor troleandomycin; type: ADME, tissue-based
[4] = Drug metabolism in P-gp deficient CF-1 mouse intestine assessed as CYP3A-mediated metabolite formation measured per cm'2 of tissue by LC-MS/MS analysis in presence of 100 uM Cyp3a oxidative metabolism inhibitor troleandomycin; type: ADME, tissue-based
[5] = Portal bioavailability in P-gp competent CF-1 mouse at 0.23 mg/kg through oral gavage by LC-MS/MS analysis in presence of 1 mM ABT CYP3A inhibitor; type: ADME, organism-based; conditions: in vivo
Procedure, shortened: (§1)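 Mice received oral ABT 50 mg/kg 3 h before study, plus another 50 mg/kg co-administered with loperamide 0.23 mg/kg in 300 µL 0.9% NaCl with 1% EtOH. Portal and jugular sampling over 240 min. F_G = (portal minus systemic-returned mass)/dose, using portal flow 1.45 mL/min and blood:plasma ratio 0.71. n=6.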

[6] = Portal bioavailability in P-gp deficient CF-1 mouse at 0.23 mg/kg through oral gavage by LC-MS/MS analysis in presence of 1 mM ABT CYP3A inhibitor; type: ADME, organism-based; conditions: in vivo; procedure, shortened: as §1
[7] = AUC in P-gp competent CF-1 mouse plasma at 0.23 mg/kg through systemic exposure; type: ADME, organism-based; parameters: dose 0.23 mg/kg
Procedure, shortened: (§2)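 Overnight-fasted, ketamine/xylazine-anesthetized CF-1 or Mdr1a1-/- mice with jugular vein cannulae. Loperamide 0.23 or 0.47 mg/kg by oral gavage in 300 µL 0.9% NaCl with 1% EtOH. Jugular blood (20 µL) taken at 10, 30, 60, 120, 180 and 240 min. Plasma loperamide measured by LC-MS/MS. AUC0–240 min, n=6.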

[8] = AUC in P-gp competent CF-1 mouse plasma at 0.47 mg/kg through systemic exposure; type: ADME, organism-based; parameters: dose 0.47 mg/kg; procedure, shortened: as §2
[9] = AUC in P-gp deficient CF-1 mouse plasma at 0.23 mg/kg through systemic exposure; type: ADME, organism-based; parameters: dose 0.23 mg/kg; procedure, shortened: as §2
[10] = AUC in P-gp deficient CF-1 mouse plasma at 0.47 mg/kg through systemic exposure; type: ADME, organism-based; parameters: dose 0.47 mg/kg; procedure, shortened: as §2
[11] = AUC (0 to 240 mins) in P-gp deficient CF-1 mouse plasma at 0.23 mg/kg through oral gavage; type: ADME, organism-based; parameters: time < 4 hr, dose 0.23 mg/kg, route oral
Procedure, shortened: (§3)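 Male CF-1 (P-gp competent) or Mdr1a1-/- mice, overnight-fasted, on ketamine/xylazine anesthesia held at 37°C, portal vein-cannulated. Loperamide 0.23, 0.47 or 0.95 mg/kg by oral gavage in 300 µL 0.9% NaCl with 1% EtOH. Serial 20 µL portal blood samples over 240 min. Plasma loperamide quantified by LC-MS/MS. AUC0–240 min reported as mean ± SD, n=6.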

[12] = AUC (0 to 240 mins) in P-gp competent CF-1 mouse plasma at 0.94 mg/kg through oral gavage; type: ADME, organism-based; parameters: time < 4 hr, dose 0.94 mg/kg, route oral; procedure, shortened: as §3
[13] = AUC (0 to 240 mins) in P-gp competent CF-1 mouse plasma at 0.47 mg/kg through oral gavage; type: ADME, organism-based; parameters: time < 4 hr, dose 0.47 mg/kg, route oral; procedure, shortened: as §3
[14] = AUC (0 to 240 mins) in P-gp competent CF-1 mouse plasma at 0.23 mg/kg through oral gavage; type: ADME, organism-based; parameters: time < 4 hr, dose 0.23 mg/kg, route oral; procedure, shortened: as §3
[15] = AUC (0 to 240 mins) in P-gp deficient CF-1 mouse plasma at 0.47 mg/kg through oral gavage; type: ADME, organism-based; parameters: time < 4 hr, dose 0.47 mg/kg, route oral; procedure, shortened: as §3
[16] = Drug metabolism in P-gp competent CF-1 mouse intestine assessed as CYP3A-mediated metabolite formation […]; type: ADME, tissue-based; conditions: excised jejunum tissue
[17] = Drug metabolism in P-gp deficient CF-1 mouse intestine assessed as CYP3A-mediated metabolite formation […]; type: ADME, tissue-based; conditions: excised jejunum tissue
CYP3A [18] = test: Drug metabolism in P-gp competent CF-1 mouse intestine assessed as CYP3A-mediated […] by LC-MS/MS analysis; type: ADME, tissue-based
Procedure, shortened: (§4)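 Jejunum from fasted CF-1 or Mdr1a1-/- mice mounted in diffusion chambers in oxygenated KBR at 37°C; tissue used if TEER ≥250 Ω·cm². Apical loperamide 0.75–125 µM in KBR with 0.1% EtOH for 90 min. Monodemethyl- plus didemethyl-loperamide summed across tissue, AP and BL by LC-MS/MS. Fitted to Michaelis–Menten for Vmax and Km. n=3 mice × 4 tissues.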

CYP3A [19] = test: Drug metabolism in P-gp deficient CF-1 mouse intestine assessed as CYP3A-mediated […] by LC-MS/MS analysis; type: ADME, tissue-based; procedure, shortened: as §4
[20] = Portal bioavailability in P-gp deficient CF-1 mouse at 0.94 mg/kg through oral gavage; type: ADME, organism-based; conditions: in vivo
Procedure, shortened: (§5)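 Portal vein-cannulated, anesthetized CF-1 or Mdr1a1-/- mice given oral loperamide 0.23, 0.47 or 0.94 mg/kg. Portal and systemic plasma converted to blood concentration using a blood:plasma ratio of 0.71. M_portal = Q_portal (1.45 mL/min) × AUC_portal(0–4 h). M_systemic is subtracted to give M_absorbed, and F_G = M_absorbed/dose. n=6.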

[21] = Portal bioavailability in P-gp competent CF-1 mouse at 0.47 mg/kg through oral gavage; type: ADME, organism-based; conditions: in vivo; procedure, shortened: as §5
[22] = Portal bioavailability in P-gp deficient CF-1 mouse at 0.47 mg/kg through oral gavage; type: ADME, organism-based; conditions: in vivo; procedure, shortened: as §5
[23] = Portal bioavailability in P-gp competent CF-1 mouse at 0.23 mg/kg through oral gavage; type: ADME, organism-based; conditions: in vivo; procedure, shortened: as §5
[24] = Portal bioavailability in P-gp deficient CF-1 mouse at 0.23 mg/kg through oral gavage; type: ADME, organism-based; conditions: in vivo; procedure, shortened: as §5
[25] = AUC (0 to 240 mins) in P-gp deficient CF-1 mouse plasma at 0.94 mg/kg through oral gavage; type: ADME, organism-based; parameters: time < 4 hr, dose 0.94 mg/kg, route oral; procedure, shortened: as §3

C[C@]12CC[C@H]3[C@@H](CCC4=CC(=O)CC[C@@]43C)[C@@H]1CC[C@@H]2O [TESTOSTERONE]
AUC(0-t) at 2 h [1]: 1 ng·h/mL | AUC(0-t) at 2 h [2]: 43.3 ng·h/mL | Vmax [3]: 0.5 pmol/min | Vmax [4]: 0.5 pmol/min

CN(C)C(=O)C(CCN1CCC(O)(c2ccc(Cl)cc2)CC1)(c1ccccc1)c1ccccc1 [LOPERAMIDE]
Fg [5]: 3.6% | Fg [6]: 28% | AUC [7]: 0.933 ng·h/mL | AUC [8]: 0.517 ng·h/mL | AUC [9]: 1.03 ng·h/mL | AUC [10]: 4.33 ng·h/mL | AUC(0-t) at 4 h [11]: 1.5 ng·h/mL | AUC(0-t) at 4 h [12]: 81.7 ng·h/mL | AUC(0-t) at 4 h [13]: 4.48 ng·h/mL | AUC(0-t) at 4 h [14]: 4.43 ng·h/mL | AUC(0-t) at 4 h [15]: 7 ng·h/mL | Vmax [16]: 31 pmol/min/cm² | Vmax [17]: 30 pmol/min/cm² | Km (CYP3A [18]): 22 µM | Km (CYP3A [19]): 4.5 µM | Fg [20]: 17% | Fg [21]: 1.7% | Fg [22]: 1.1% | Fg [23]: 2.6% | Fg [24]: 0.4% | AUC(0-t) at 4 h [25]: 95 ng·h/mL
